One series deals with Human rhinovirus sp. As to the kind of experiment: Antiviral activity against Human rhinovirus. The format is functional, organism-based.
The species named for series [1] is Homo sapiens. The experiment in a line: Inhibition of PI4K3 alpha (unknown origin) at 10 uM by ADP-Glo assay relative to control. Summed up:
(§1)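 PI4K IIIα and PI4K IIIβ activity read by ADP-Glo assay. Each compound was tested at a single concentration of 10 μM, and residual enzyme activity was expressed relative to control.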
Background: ADP-Glo turns the ADP formed in a reaction into a luminescent signal.

The subject of a further series is Coxsackievirus B3. The experiment in a line: Antiviral activity against Human coxsackievirus B3. Format: functional, organism-based. The following applies: Enterovirus B.
The nature of series [2]: Inhibition of PI4K3 beta (unknown origin) by ADP-Glo assay. Details: species or system Homo sapiens.
The nature of series [3]: Cytotoxicity against human HeLa cells. Format: cell-based.
The next series has as its system Hepatitis C virus. As to the kind of experiment: Antiviral activity against Hepatitis C virus subtype 1b. The format is functional, organism-based, Hepacivirus hominis. The following applies: genotype 1b.
Series [4] is filed under the species Homo sapiens. As to the kind of experiment: Inhibition of PI4K3 beta (unknown origin) assessed as residual activity at 10 uM by ADP-Glo assay relative to control. Summed up:
as §1

By EC50 is commonly meant the concentration at which the effect is half-maximal. Read a high EC50 as a less potent agent. Usually inhibition stands for the share of the control response that was lost under treatment. Read a low inhibition as a response near the control. A word on the IC50: it is the concentration that gives 50% inhibition. High values mean a need for much substance, low ones inhibition by little substance. As a reminder, the CC50 is the concentration giving 50% cytotoxicity. A low value points to greater toxicity to the cells.

As to `COc1ccc(-n2c(C)nc3c(NCCN4CCOCC4)nc(N)nc32)cc1OC`, the figures for the EC50 with Human rhinovirus sp., with Coxsackievirus B3 and in the series on Hepatitis C virus were 49 µM, 19 µM and 40 µM, respectively. In the series filed under Homo sapiens [1], the inhibition was less than 50%. This compound gave an IC50 in series [2] of 1.44 µM. This compound yielded a CC50 in series [3] of more than 50 µM. The Activity in the series listed under Homo sapiens [4] is 25%.
For `COc1ccc(-n2c(C)nc3c(NCCN4CCOCC4)nc(-c4cccc(NC(C)=O)c4)nc32)cc1OC`, the EC50 with Human rhinovirus sp. was determined as 9.3 µM; in the series with Coxsackievirus B3 it was 1.6 µM; in the series with Hepatitis C virus, 5.9 µM. The compound also displayed an inhibition in the series listed under Homo sapiens [1] of less than 50%. Moreover, half-maximal inhibition in series [2] (IC50) required 2.14 µM. In addition, the CC50 in series [3] was more than 50 µM. Besides, the Activity in the series filed under Homo sapiens [4] came out at 14%.
On to `COc1ccc(-n2c(C)nc3c(NCCN4CCOCC4)nc(-c4ccc(O)cc4)nc32)cc1OC`, for which the EC50 in the series on Human rhinovirus sp. amounted to 3 µM; in the series on Coxsackievirus B3, 1.8 µM; in the series with Hepatitis C virus it was 1.3 µM. For the same compound, the inhibition in the series filed under Homo sapiens [1] is less than 50%. For the same compound, in series [2], the IC50 is 2.37 µM. Moreover, in series [3], the CC50 was more than 50 µM. Moreover, in the series filed under Homo sapiens [4], the Activity was determined as 18%.
Regarding `COc1ccc(-n2c(C)nc3c(NCCN4CCOCC4)nc(C#N)nc32)cc1OC`, the EC50 was 31 µM in the series with Human rhinovirus sp., more than 50 µM in the series with Coxsackievirus B3 and 14 µM in the series with Hepatitis C virus. Besides, the inhibition in the series filed under Homo sapiens [1] is less than 50%. The compound also displayed an IC50 in series [2] of 2.07 µM. In series [3], this compound returned a CC50 of more than 50 µM. In addition, the Activity in the series listed under Homo sapiens [4] is 24%.
As for `COc1ccc(-n2c(Br)nc3c(NCCN4CCOCC4)nc(C)nc32)cc1OC`, the EC50 was 25 µM in the series on Human rhinovirus sp., 11 µM with Coxsackievirus B3 and 6.7 µM in the series on Hepatitis C virus. The inhibition in the series filed under Homo sapiens [1] is less than 50%. In series [2], this compound gave an IC50 of 5.2 µM. The compound also returned a CC50 in series [3] of more than 50 µM. In the series filed under Homo sapiens [4], the Activity was determined as 17%.

(Values after ChEMBL document CHEMBL3804807, “Purine analogs as phosphatidylinositol 4-kinase IIIβ inhibitors” (Bioorg Med Chem Lett, 2016).)
